Assay outcomes deposited in PubChem BioAssay by several laboratories.
ABCB1 inh: ABCB1 efflux pump inhibitors, primary screen, cell-based, multiplex, flow cytometry, ABCG2 counter-screen | ATP-dependent translocase ABCB1 (Homo sapiens), P08183 | CCRF-Adr cells, JC-1 efflux | inhibition, % at 6.6 µM | 190,000 compounds, 0.067% hits; in the data active = inhibition above about 40%;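 also: 0% = vehicle and 100% = reference inhibitor; higher value means more JC-1 retained so stronger ABCB1 efflux block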
EP2 modulator: EP2 receptor modulators, cAMP readout, primary screen, cell-based, HTRF cAMP, PGE2 stimulation; Prostaglandin E2 receptor EP2 subtype (Homo sapiens), P43116; EP2-expressing cells, cAMP HTRF FRET, PGE2 co-stimulation; induction, % at 25 µM; 260,000 compounds, 0.83% hits; AID 940, 2007;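 active = compounds whose cAMP rise, as percent of the full-agonist control response, exceeds 60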;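 also: rat C6 glioma line stably carrying human EP2 under a CMV promoter; the protocol text gives 20 µM as final concentration; 100% = response of wells given 1 µM PGE2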
ABCG2 block: ABCG2 efflux pump inhibitors, primary screen, multiplex with ABCB1, IgMXP3 cells, flow cytometry; 190,000 compounds, 0.1% hits; JC-1 efflux; inhibition, % at 6.6 µM;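 active = inhibition above 80%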;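 also: 0% = DMSO and 100% = nicardipine control wells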
Target sequence (Q9UNQ0 whole entry, looked up): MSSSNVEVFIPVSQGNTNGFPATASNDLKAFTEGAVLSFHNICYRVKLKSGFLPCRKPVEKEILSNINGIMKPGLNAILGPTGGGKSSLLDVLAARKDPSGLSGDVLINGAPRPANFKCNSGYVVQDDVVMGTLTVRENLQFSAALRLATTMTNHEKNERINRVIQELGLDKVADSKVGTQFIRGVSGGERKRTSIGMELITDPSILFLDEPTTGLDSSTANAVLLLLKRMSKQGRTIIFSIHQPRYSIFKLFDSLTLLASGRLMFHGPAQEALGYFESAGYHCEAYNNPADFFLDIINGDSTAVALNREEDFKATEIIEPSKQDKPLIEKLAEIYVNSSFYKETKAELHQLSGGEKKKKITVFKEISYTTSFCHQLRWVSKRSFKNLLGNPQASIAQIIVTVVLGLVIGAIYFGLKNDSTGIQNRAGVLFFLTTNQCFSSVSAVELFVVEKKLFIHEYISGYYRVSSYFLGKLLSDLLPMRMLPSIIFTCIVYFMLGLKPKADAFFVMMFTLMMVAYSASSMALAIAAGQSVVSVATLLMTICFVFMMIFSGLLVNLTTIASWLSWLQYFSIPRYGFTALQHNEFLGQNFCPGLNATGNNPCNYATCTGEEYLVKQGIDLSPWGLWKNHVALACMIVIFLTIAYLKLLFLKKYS
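System: two drug-resistant human cell lines, ABCG2 and ABCB1; controls: nicardipine high and DMSO low controls; times: 10 min exposure at 25 °C with rotation, no wash; detection: flow cytometry of retained JC-1 fluorescence; read-out basis: percent efflux inhibition, scaled nicardipine 100% to DMSO 0%; doses: one concentration, 6.6 µM final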
RBBP9 inh: human RBBP9 inhibitors, primary screen, biochemical, fluorescence polarization, FP-Rh probe, HTS; inhibition, % at 7.94 µM; 220,000 compounds, 0.2% hits; Serine hydrolase RBBP9 (Homo sapiens), O75884; recombinant RBBP9;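 active = inhibition above the campaign mean of all tested compounds plus 3 SD, cut at about 14% in these data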;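 also: plate controls were DMSO wells with RBBP9 for no effect and wells lacking RBBP9 protein for full effect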
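Test system: recombinant human RBBP9. Quantity: 2.5 µM RBBP9 dispensing solution, before mixing. Detection: FP readout at 525/598 nm. Reagent: Serine-hydrolase probe FP-Rh, 375 nM pre-mixing. Measure: % inhibition. Control set: DMSO-treated enzyme wells and wells lacking RBBP9. Buffer or medium: Tris-NaCl-Pluronic buffer, pH 8.0. Times: preincubation 30 min plus labeling 45 min at 25 °C.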
PGE2 EP2 inh: human EP2 receptor antagonists, primary screen, TR-FRET cAMP, C6 glioma cells; Prostaglandin E2 receptor EP2 subtype (Homo sapiens), P43116; C6 glioma cells expressing human EP2; cells stimulated with saturating PGE2; inhibition, % at 25 µM; 260,000 compounds, 0.52% hits; AID 1422, 2008;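 active = percent inhibition above 40 after rounding to a whole number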;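 also: rat C6 glioma host cells with rolipram phosphodiesterase inhibitor present; the protocol text gives 20 µM as final concentration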
* marks the source's active call; other numbers are inactive results; ! = not active in a repeat. Only some compounds are listed: those with a hit (about 1.5% of all), similar ones and a draw of the others.

`CCn1c(SCC(=O)OC)nc2sc3c(c2c1=O)CC(C)(C)OC3` gave EP2 modulator 26.0, RBBP9 inh -3.2 and PGE2 EP2 inh 5.5.
Screening CC1=C(C)/C(=N\OS(=O)(=O)c2ccccc2)C=CC1=O returned ABCB1 inh -0.3, EP2 modulator -79.6, ABCG2 block -0.7, RBBP9 inh 3.3 and PGE2 EP2 inh 89.0*.
COc1cc(NC(=O)c2cnc(N)s2)cc(C(=O)Nc2cccc(C(F)(F)F)c2)c1 was read as EP2 modulator -17.7 and PGE2 EP2 inh 52.6*.
For N#Cc1nc(-c2cccc3ccccc23)oc1N1CCCCC1 the results were ABCB1 inh -8.3, EP2 modulator 23.5, ABCG2 block 0.6 and RBBP9 inh -4.7.
For CCn1c(SCC(N)=O)nnc1-c1cccc(C)c1 the results were EP2 modulator -12.8 and PGE2 EP2 inh 8.1.
Screening OC1(C(O)(c2ccc(-c3ccccc3)cc2)c2ccc(-c3ccccc3)cc2)CCCCC1 returned EP2 modulator 24.8 and PGE2 EP2 inh 43.1*.
CCN1/C(=C/c2ccc3cc(C)ccc3[n+]2C)Sc2ccc3sccc3c21 was read as ABCB1 inh 0.8, EP2 modulator -59.9, ABCG2 block 2.5, RBBP9 inh -29.0 and PGE2 EP2 inh 45.4*.
For CCOC(=O)C(=CNc1ccc(C(F)(F)F)cc1Cl)C(=O)OCC the results were EP2 modulator 68.6*, RBBP9 inh -13.0 and PGE2 EP2 inh 5.9.
CCOC(=O)c1nn(-c2ccc(OC)cc2)c(=O)c(C#N)c1C was read as EP2 modulator -33.0 and PGE2 EP2 inh 73.6*.
`CCc1cccc2[nH]c3cc([N+](=O)[O-])ccc3c12` gave EP2 modulator 65.2*, RBBP9 inh -3.2 and PGE2 EP2 inh 7.5.
`CCOc1ccc2ncc(S(=O)(=O)c3ccccc3)c(N3CCC4(CC3)OCCO4)c2c1` gave ABCB1 inh 15.4, EP2 modulator 55.7, ABCG2 block 22.6, RBBP9 inh -5.3 and PGE2 EP2 inh 4.9.
COc1ccc(NC(=O)C(=O)N2N=C3CCCCC3C2(O)C(F)(F)F)cc1 (configuration not stated) was read as ABCB1 inh 0.4, EP2 modulator 61.1*, ABCG2 block 1.4, RBBP9 inh -7.4 and PGE2 EP2 inh 10.3.
`O=C(N/N=C/c1ccccc1F)NC1CCCCC1` gave ABCB1 inh 1.6, EP2 modulator 54.2, ABCG2 block 37.7, RBBP9 inh -11.6 and PGE2 EP2 inh 3.4.
For CCOC(=O)/C(=C\c1ccc(-c2ccccc2Cl)o1)C(C)=O the results were EP2 modulator -54.0 and PGE2 EP2 inh 16.4.
O=c1[nH]c2cc3c(cc2cc1C(c1nnnn1C1CCCCC1)N1CCOCC1)OCCO3 (configuration not stated) was read as EP2 modulator 0.1 and PGE2 EP2 inh 8.4.
`Oc1ccc(Cc2nccc3cc(O)c(O)cc23)cc1O` gave EP2 modulator -8.4 and PGE2 EP2 inh 52.9*.
For COc1cc2nncc(SCc3ccc(Cl)c(Cl)c3)c2cc1OC the results were EP2 modulator 4.6 and PGE2 EP2 inh 54.3*.
For COc1cc(/C=C2\C(=O)NC(=S)N(c3ccc(Br)cc3C)C2=O)ccc1O the results were EP2 modulator -94.7 and PGE2 EP2 inh 73.7*.
Screening CCOc1ccc(/C=C/c2c([N+](=O)[O-])c(=O)n(C)c(=O)n2C)cc1 returned ABCB1 inh 1.0, EP2 modulator -47.0, ABCG2 block 12.8, RBBP9 inh 2.7 and PGE2 EP2 inh 2.6.
COc1ccc(OC)c(N=c2ssnc2Cl)c1 was read as ABCB1 inh -1.8, EP2 modulator -69.6, ABCG2 block -9.2, RBBP9 inh 6.2 and PGE2 EP2 inh 77.3*.
C=CCn1c(=O)c2c(nc3n2CCN3c2cccc(Cl)c2C)n(C)c1=O was read as ABCB1 inh 1.6, EP2 modulator 8.8, ABCG2 block 30.0, RBBP9 inh -5.9 and PGE2 EP2 inh 6.3.
COc1cccc(NC(=O)N(Cc2ccc(F)cc2)Cc2nc3ccccc3c(=O)[nH]2)c1 was read as EP2 modulator -12.6 and PGE2 EP2 inh 11.1.
Screening COc1ccccc1CN(Cc1cc2cc(C)ccc2[nH]c1=O)Cc1nnnn1C1CCCC1 returned EP2 modulator 64.6* and PGE2 EP2 inh 6.5.
`CCC(=O)c1[nH]c(C)c(C(=O)CC)c1C` gave EP2 modulator -29.0 and PGE2 EP2 inh 13.8.
For CCC1=C(C[C@H]2NCCc3ccccc32)C[C@H]2c3cc(OC)c(OC)cc3CCN2C1 the results were EP2 modulator 22.0 and PGE2 EP2 inh 53.1*.
CCOC(=O)C(=CNc1ccccc1Cl)C(=O)OCC was read as EP2 modulator 19.5, RBBP9 inh 3.0 and PGE2 EP2 inh 8.8.
CCc1cc2cccc(C)c2nc1SCC(=O)N1CCCC1 was read as EP2 modulator 64.5* and PGE2 EP2 inh 8.3.
For Cn1c(NC(=O)c2cccnc2)nc2ccccc21 the results were ABCB1 inh 0.3, EP2 modulator 16.6, ABCG2 block 6.8, RBBP9 inh -8.9 and PGE2 EP2 inh 51.5*.
For CCOc1ccc2[nH]c(=O)c(CN(CCN(C)C)C(=S)NCCOC)cc2c1 the results were EP2 modulator -12.0 and PGE2 EP2 inh 10.6.
`c1ccc(OCCOCCN2CCN(C(c3ccccc3)c3ccccc3)CC2)cc1` gave ABCB1 inh 1.2, EP2 modulator 61.4*, ABCG2 block 2.5, RBBP9 inh -7.4 and PGE2 EP2 inh 6.8.
`O=C1CC(c2ccc(O)cc2)Oc2cc(O)cc(O)c21` (configuration not stated) gave ABCB1 inh -0.4, EP2 modulator 10.8, ABCG2 block 0.0, RBBP9 inh 2.0 and PGE2 EP2 inh 11.9.
Screening COc1ccc2nc(N3C(=O)C(O)=C(C(=O)c4ccco4)C3c3ccc(O)cc3)sc2c1 (configuration not stated) returned EP2 modulator -17.8 and PGE2 EP2 inh 30.3.
For O=c1[nH]c2cc3c(cc2cc1C(c1nnnn1C1CCCC1)N1CCCCCC1)OCCO3 (configuration not stated) the results were EP2 modulator 80.8* and PGE2 EP2 inh 22.1.
For COc1ccc(OC)c(NC(=O)CSc2ncccc2C(=O)O)c1 the results were ABCB1 inh 0.5, EP2 modulator 10.8, ABCG2 block 1.1, RBBP9 inh -8.8 and PGE2 EP2 inh 17.1.
